Two compounds from article PMC6125788 (Molecular pharmaceutics, 2018) can be followed below.

In series [1] the test system is A375 cells. Briefly: Phototoxicity and dark toxicity, Alamar Blue assay. The format is cell-based, human. As to conditions: no irradiation, up to 1000 nM of IR700 equiv. The gist of the method: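 A375 cells were incubated overnight at 37 °C with free IR700 or PEG-IR700 conjugates at increasing concentrations (IR700 equiv.). Cells were then washed with fresh medium and kept unirradiated, as dark controls for the 660 nm photo-irradiation arm. Viability was measured 24 h later by Alamar Blue (4 h, fluorescence Ex 540/Em 590 nm); N = 4.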

Series [2] relates to A375 cells. As to the kind of experiment: Cellular uptake by flow cytometry in A375 cells. As to conditions: free cRGDfK 10 μM. The format is cell-based, human. A digest of the protocol:
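A375 cells grown in DMEM with 10% FBS and 1% penicillin/streptomycin at 37 °C, 5% CO2. Cells were exposed to untargeted or RGD-targeted PEG-IR700 conjugate for 4 h, with or without free cRGDfK (10 μM). They were then trypsinized to single cells, and cell-associated fluorescence was read by flow cytometry.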
In general terms: Flow cytometry measures light scatter and fluorescence of single cells or particles in a stream.

As to `C[Si](C)(CCC[N+](CCCS(=O)(=O)[O-])(CCCS(=O)(=O)[O-])CCCS(=O)(=O)[O-])O[Si]1(O[Si](C)(C)CCC[N+](CCCS(=O)(=O)[O-])(CCCS(=O)(=O)[O-])CCCS(=O)(=O)[O-])n2c3c4ccccc4c2N=C2N=C(N=c4c5ccccc5c(n41)=NC1=NC(=N3)c3ccccc31)c1cccc(OCCCOC(=O)NCCCCCC(=O)ON3C(=O)CCC3=O)c12.[Na+].[Na+].[Na+].[Na+]` (centres unmarked) [IR700, IRDye 700DX], the cytotoxicity in dark result in the series on A375 cells [1] is “no dark toxicity”.
As to `N=C(N)NCCC[C@@H]1NC(=O)[C@H](CCCCN)NC(=O)[C@@H](Cc2ccccc2)NC(=O)[C@H](CC(=O)O)NC(=O)CNC1=O` [cRGDfK], in the series on A375 cells [2], the “effect of free peptide on uptake of RGD-8PEG-IR700” value is given as “dramatically reduce the uptake”.
